Screening results from PubChem.
A selection: hits, their analogues and other compounds. The true share with any hit is near 1.4%.
CASP6 VEID inh: blocks human caspase-6 cleavage activity | P55212 | purified caspase-6, Z-VEID-R110 cleavage fluorescence | inhibition, % at 12.5 µM | 350,000 tested, 0.53% active | AID 686996;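 active = mean inhibition across replicates at least about 35%, with every replicate also reaching that limit, limit read from the data; inconclusive = only one of the two criteria met; inactive = neither criterion met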;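 note: 0% = median of neutral control wells and 100% = no fluorescence left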
Target sequence (P55212 24-179 limits assumed): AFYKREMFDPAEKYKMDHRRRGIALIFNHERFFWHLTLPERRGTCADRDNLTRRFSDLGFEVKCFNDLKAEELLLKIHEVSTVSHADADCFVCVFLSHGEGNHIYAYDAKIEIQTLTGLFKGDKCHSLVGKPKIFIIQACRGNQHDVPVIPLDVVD
Target sequence (P55212 194-293 limits assumed): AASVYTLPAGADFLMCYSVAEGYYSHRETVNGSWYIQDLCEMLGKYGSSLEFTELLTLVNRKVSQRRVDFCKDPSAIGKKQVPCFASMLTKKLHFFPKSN
Vif imaging: blocks HIV Vif function; HEK293T cells, Vif self-association by quenched fluorescence, imaging, 24 h; inhibition, % at 7.49 µM; 340,000 tested, 0.35% active; AID 602346; in the data active = inhibition above about 50%, passing the limit was not always enough; inconclusive = no clear call, values can overlap the other calls; inactive = below about 31%
Myeloid diff 2: compounds promoting myeloid differentiation. ER-HoxA9 myeloid progenitors, lysozyme-GFP differentiation, flow cytometry. calls only at 10 µM. 360,000 tested, 1% active. AID 624256;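 active = normalized GFP-positive differentiation at or above the plate's own cutoff, the solvent-only control mean plus 3 SD; inconclusive = no clear call, values can overlap the other calls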;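 note: cells exposed to compound for four days before flow analysis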
T cell HTS: modulates CD8 T cell binding to vesicles | 2C CD8+ T cell-vesicle binding, flow cytometry; active compounds read low | response (vesicle binding), % at 7 µM | 330,000 tested, 0.068% active | AID 2052;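 active = response, share of CD8 T cells binding vesicles, and their 90th percentile fluorescence all below set limits, cut at about 80% in these data, passing the limit was not always enough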;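 note: values below 100% mean blocked vesicle binding to the CD8+ T cells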
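incubation = binding step 1.5 h, 37 °C, antibody labelling 20 min, ice | test system = 2C mouse CD8+ T cells | read-out basis = percent CD8+ FL2 mean versus row control | controls = Peptide-free naked vesicles (low) and QL9 vesicles with 0.7% DMSO vehicle (high) | detection = flow cytometry of vesicle-bound cells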
* marks the source's active call; other numbers are inactive results; i = inactive; ? = inconclusive; . = no result shown; + = active, no number; ! = not active in a repeat.

SMILES | CASP6 VEID inh | Vif imaging | Myeloid diff 2 | T cell HTS
Cc1nn(Cc2cccc(C(=O)Nc3ccn(Cc4c(F)c(F)cc(F)c4F)n3)c2)c(C)c1[N+](=O)[O-] | . | -5 | i | 264
COC(=O)C[C@H]1CC[C@H]2[C@H](COc3ccc(NC(=O)c4cccc(F)c4)cc3C(=O)N2C)O1 | -1 | . | . | .
O=C1Cc2ccccc2C(=O)N1c1ccc(F)cc1Cl | 44* | 0 | i | 208
COc1ccc(S(=O)(=O)N[C@H]2C=C[C@@H](CC(=O)N3CCC(Cc4ccccc4)CC3)O[C@H]2CO)cc1 | 1 | . | . | .
Cc1cc(Nc2ccccc2)nc(NCc2ccccc2)n1 | -3 | -23 | i | 300
CCOc1cc(/C=C2\C(=N)N3N=C(S(C)(=O)=O)SC3=NC2=O)ccc1OCCOc1cccc(OC)c1 | 45* | -2 | i | 170
NNC(=O)c1oc2nc(-c3ccccc3)cc(-c3ccccc3)c2c1N | -3 | 71* | + | 370
N#Cc1c(-c2cccs2)cc(-c2cccs2)[nH]c1=O | 7 | 51* | i | i
CC1(C)CC(N2CCOCC2)=CC(=[N+]2CCOCC2)C1 | -1 | 1 | i | 543
CN(C)S(=O)(=O)c1cccc(NC(=S)N/N=C/c2ccc(O)c(O)c2O)c1 | 38* | -12 | i | .
CC[n+]1c(/C=C/Nc2ccccc2)oc2ccc(OC)cc21 | 5 | 3 | + | 277
CCC(=O)N1CC2(C1)[C@@H](c1ccc(-c3cccc(OC)c3)cc1)[C@@H](CO)N2C(C)=O | 3 | . | . | .
COc1ccc(Nc2nc3ccccc3n3nnnc23)cc1 | . | -7 | i | 237
O=C(Nc1nc(-c2ccccn2)cs1)c1cc(S(=O)(=O)N2CCOCC2)ccc1F | 5 | -9 | + | 359
O=C(O)c1cccc(-n2cccc2/C=C/[N+](=O)[O-])c1 | 65* | -1 | i | 318
C[C@@H]1CN([C@H](C)CO)C(=O)c2cccc(NC(=O)CCCCCC(=O)Nc3ccccc3N)c2O[C@@H]1CN(C)Cc1ccc(Cl)c(Cl)c1 | -1 | . | . | .
O=C(NNS(=O)(=O)c1ccccc1[N+](=O)[O-])c1cc2ccccc2cc1O | 20 | -4 | i | 115
O=C(NCC1CCCO1)C(c1ccc(F)cc1)N(CC1CCCO1)C(=O)c1ccc(-c2ccccc2)[nH]1 (configuration not stated) | 48* | 9 | i | 371
C[C@@H]1CCCCO[C@@H](CN(C)S(=O)(=O)c2cccs2)[C@H](C)CN([C@@H](C)CO)C(=O)c2cc(NS(=O)(=O)c3ccc(F)cc3)ccc2O1 | 0 | . | . | .
Cc1ccnc(NC(=O)Nc2ccc(Br)cc2Cl)c1 | . | 4 | + | 538
C[C@H]1CN([C@@H](C)CO)C(=O)c2c(c3ccccc3n2C)-c2ccccc2CO[C@@H]1CN(C)Cc1ccccc1C(F)(F)F | -3 | . | . | .
CO[C@@H]1CN(C)C(=O)c2ccc(NC(=O)C3CC3)cc2OC[C@H](C)N(C(=O)C2CCOCC2)C[C@@H]1C | -1 | . | . | .
CC(=O)c1ccc(S(=O)(=O)Nc2c(C)nn(C)c2C)cc1 | 43* | -7 | i | .
O=c1[nH]nc(-c2ccc(NCCCO)c([N+](=O)[O-])c2)c2ccccc12 | . | -1 | i | 207
COc1ccc(CNC(=O)COC(=O)c2cc(S(=O)(=O)N3CCOCC3)ccc2O)cc1OC | 3 | 51* | i | 362
SMILES | CASP6 VEID inh | Vif imaging | Myeloid diff 2 | T cell HTS
COc1cc(C2C3=C(CC(c4ccco4)CC3=O)Nc3ccccc3N2C(C)=O)cc(OC)c1OC (configuration not stated) | . | -12 | i | 431
Cc1n[nH]c(=O)nc1Nc1ccc(O)cc1 | 9 | 66* | i | 357
Cc1noc(C)c1S(=O)(=O)Nc1ccc2c(c1)C(=O)N([C@H](C)CO)C[C@H](C)[C@@H](CN(C)CC1CCCCC1)OCCCC[C@H](C)O2 | 1 | . | . | .
O=C(NCC[C@@H]1CC[C@H](NS(=O)(=O)c2ccc(Cl)cc2)[C@@H](CO)O1)Nc1ccc(F)cc1 | 0 | . | . | .
CC(=O)c1ccc(C(=O)N2CCCC(CCC(=O)N(C)CCc3ccccn3)C2)s1 (configuration not stated) | 0 | 13 | + | 265
COc1cc(NC(=O)NCc2ccco2)ccc1-c1ccc(NC(=O)NCc2ccco2)cc1OC | -5 | 90* | i | .
CCN(CC)CCN(C(=O)c1cccc(N2C(=O)CCC2=O)c1)c1nc2cc3c(cc2s1)OCO3 | -7 | -2 | i | 155
Cc1cc2oc(=O)cc(CSc3nnc(C)n3N)c2cc1C(C)C | . | -1 | + | 267
COc1cc(NC(=O)c2ccc(N)nc2)cc(C(=O)Nc2cccc(C(F)(F)F)c2)c1 | 25 | -18 | +! | 194
COc1ccc(NS(=O)(=O)c2cc([N+](=O)[O-])ccc2NN=Cc2ccccc2OCC(=O)O)cc1 | 23 | -5 | i | 254
Cc1noc(C)c1NC(=O)Nc1ccc2c(c1)CC(=O)N([C@H](C)CO)C[C@H](C)[C@@H](CN(C)Cc1ccc(C(F)(F)F)cc1)O2 | -1 | . | . | .
O=C1NC(c2ccccc2)=N/C1=C/c1ccco1 | 39* | 2 | i | 153
C[C@H](CO)N1C[C@H](C)[C@@H](CN(C)CC2CCCCC2)Oc2ccc(NC(=O)NC3CCCCC3)cc2CC1=O | -11 | . | . | .
O=C(C[C@H]1C=C[C@H](NC(=O)C2CCOCC2)[C@@H](CO)O1)Nc1nccs1 | -2 | . | . | .
Cc1ccc(OCCC(=O)OCC(=O)Nc2cc(S(=O)(=O)N(C)C)ccc2C)cc1 | . | 4 | + | 304
CC(C)NC(=O)N(C)C[C@@H]1Oc2ccc(NC(=O)Cc3cn(C)c4ccccc34)cc2C(=O)N([C@H](C)CO)C[C@H]1C | 1 | . | . | .
Cc1onc(-c2ccccc2Cl)c1C(=O)N1CCN(C)CC1 | -2 | 51* | i | 199
CC(C)N1CCc2c(sc(NC(=O)c3ccc(S(=O)(=O)N4CCOCC4)cc3)c2C#N)C1 | . | 15 | + | 477
Cc1cc(NS(=O)(=O)c2cn(C)nc2C)no1 | -1 | 7 | + | 192
COc1ccc(-c2cc(C(F)(F)F)c(C#N)c(SCC(=O)O)n2)cc1 | 1 | -10 | i | 341
COc1cccc(CC2(CO)CCN(C(=O)NCCc3ccccc3)CC2)c1 | -2 | 4 | + | 345
CCCNC(=O)[C@@H]1[C@@H](CO)[C@@H]2Cn3c(ccc(C4=CCCC4)c3=O)[C@@H]2N1C(=O)c1cnccn1 | -6 | . | . | .
COc1ccc(C(=O)Nc2ccc3ccccc3c2)c(OC)c1 | 43* | -9 | i | 193
COc1ccc(Nc2ccccc2N)cc1 | 1 | 14 | + | 327
CCC1=NN(C(=O)c2ccc(Cl)cc2)C(O)(c2ccc(C)cc2)C1 (configuration not stated) | 48* | -10 | i | 145
